According to ChEMBL document CHEMBL1123915, “Macrolides with gastrointestinal motor stimulating activity” (1987):
In brackets after ≈: the same amount, converted by molar mass.

How the values were obtained:
Escherichia coli = experiment: Antibacterial activity against Escherichia coli NIHJ; type: functional
In short: (§1)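 MIC determined by agar dilution. Strains as listed on each line.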

Staphylococcus aureus = experiment: Antibacterial activity against Staphylococcus aureus ATCC 6538P; type: functional; in short: as §1
Klebsiella pneumoniae = experiment: Antibacterial activity against Klebsiella pneumoniae ATCC 10031; type: functional; in short: as §1
Bacillus cereus = experiment: Antibacterial activity against Bacillus cereus IFO 3001; type: functional; in short: as §1
Canis familiaris = experiment: Evaluated for gastrointestinal motor stimulating (GMS) activity in dog estimated in vivo by 2 x 2 points parallel line assay. Activity of EM-A was assumed to be 1; type: functional, Canis lupus familiaris
In short: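 Fasted conscious dogs carried chronically implanted serosal force transducers recording circular muscle contraction in the gastric body, antrum and small intestine. Dosing was an intravenous bolus 10–15 min after interdigestive gastric contractions ended. Antral contractile waves were integrated for 10 min from injection. Relative potency came from a 2 × 2 parallel line assay with five animals per dose, using EM as the reference in each assay.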

Bacillus subtilis = experiment: Antibacterial activity against Bacillus subtilis ATCC 6633; type: functional; in short: as §1

Row | SMILES | MIC (Escherichia coli) [µg/mL] | MIC (Staphylococcus aureus) [µg/mL] | MIC (Klebsiella pneumoniae) [µg/mL] | MIC (Bacillus cereus) [µg/mL] | GMS activity (Canis familiaris) | MIC (Bacillus subtilis) [µg/mL]
1 | CCC1OC(=O)C(C)C(O[C@H]2C[C@@](C)(OC)[C@@H](O)[C@@H](C)O2)C(C)[C@@H](O[C@@H]2O[C@H](C)C[C@@H]([N+](C)(C)CC)[C@H]2O)[C@]2(C)CC(C)=C(O2)[C@H](C)[C@@H](O)[C@]1(C)O.[I-] (stereo not given in full) | > 100 | > 100 | > 100 | > 100 | 111 | > 100
2 | C=CC[N+](C)(C)[C@@H]1C[C@@H](C)O[C@@H](O[C@@H]2C(C)C(O[C@H]3C[C@@](C)(OC)[C@@H](O)[C@@H](C)O3)C(C)C(=O)OC(CC)[C@@](C)(O)[C@H](O)[C@@H](C)C3=C(C)C[C@]2(C)O3)[C@@H]1O.[Br-] (stereo not given in full) | > 100 | 100 | > 100 | > 100 | 256 | > 100
3 | C#CC[N+](C)(C)[C@@H]1C[C@@H](C)O[C@@H](O[C@@H]2C(C)C(O[C@H]3C[C@@](C)(OC)[C@@H](O)[C@@H](C)O3)C(C)C(=O)OC(CC)[C@@](C)(O)[C@H](O)[C@@H](C)C3=C(C)C[C@]2(C)O3)[C@@H]1O.[Br-] (stereo not given in full) | > 100 | 100 | > 100 | 100 | 2890 | 100
4 | CCC1OC(=O)C(C)C(O[C@H]2C[C@@](C)(OC)[C@@H](O)[C@@H](C)O2)C(C)[C@@H](O[C@@H]2O[C@H](C)C[C@@H]([N+](C)(C)C)[C@H]2O)[C@]2(C)CC(C)=C(O2)[C@H](C)[C@@H](O)[C@]1(C)O.[I-] (stereo not given in full) | > 100 | > 100 | > 100 | > 100 | 21 | > 100
5 | CC[C@H]1OC(=O)[C@H](C)[C@@H](O[C@H]2C[C@@](C)(OC)[C@@H](O)[C@H](C)O2)[C@H](C)[C@@H](O[C@@H]2O[C@H](C)C[C@H](N(C)C)[C@H]2O)[C@@]2(C)CC(C)=C(O2)[C@H](C)[C@@H](O)[C@]1(C)O | > 100 | 50 (≈ 69.8 µM) | > 100 | 25 (≈ 34.9 µM) | 10 | 25 (≈ 34.9 µM)
6 | C#CC[N+](C)(C)C1CC(C)OC(O[C@@H]2C(C)C(OC3CC(C)(OC)C(O)C(C)O3)C(C)C(=O)OC(CC)[C@@](C)(O)[C@H](O)[C@@H](C)C3O[C@@]2(C)C[C@H]3C)C1O.[Br-] (stereo not given in full) | > 100 | > 100 | > 100 | > 100 | 202 | > 100
7 | CCC1OC(=O)C(C)C(O[C@H]2C[C@@](C)(OC)[C@@H](O)[C@@H](C)O2)C(C)[C@@H](O[C@@H]2O[C@H](C)C[C@@H](N(C)CC)[C@H]2O)[C@]2(C)CC(C)=C(O2)[C@H](C)[C@@H](O)[C@]1(C)O (stereo not given in full) | > 100 | > 100 | > 100 | > 100 | 18 | > 100
8 | C=CC[N+](C)(C)C1CC(C)OC(O[C@@H]2C(C)C(OC3CC(C)(OC)C(O)C(C)O3)C(C)C(=O)OC(CC)[C@@](C)(O)[C@H](O)[C@@H](C)C3O[C@@]2(C)C[C@H]3C)C1O.[Br-] (stereo not given in full) | > 100 | 100 | > 100 | 100 | 115 | 100
9 | CCC1OC(=O)C(C)C(OC2CC(C)(OC)C(O)C(C)O2)C(C)[C@@H](OC2OC(C)CC([N+](C)(C)C)C2O)[C@]2(C)C[C@@H](C)C(O2)[C@H](C)[C@@H](O)[C@]1(C)O.[I-] (stereo not given in full) | > 100 | > 100 | > 100 | > 100 | 65 | > 100
10 | CC[C@H]1OC(=O)[C@H](C)[C@@H](O[C@H]2C[C@@](C)(OC)[C@@H](O)[C@H](C)O2)[C@H](C)[C@@H](O[C@@H]2O[C@H](C)C[C@H](N(C)C)[C@H]2O)[C@](C)(O)C[C@@H](C)C(=O)[C@H](C)[C@@H](O)[C@]1(C)O [ERYTHROMYCIN] | 12.5 (≈ 17 µM) | 0.2 (≈ 0.273 µM) | 6.25 (≈ 8.52 µM) | 0.1 (≈ 0.136 µM) | 1 | 0.1 (≈ 0.136 µM)
